Source: PubChem BioAssay (several laboratories)
A selection: hits, their analogues and other compounds. The true share with any hit is near 3.6%.
FID counter: fluorescent intercalator displacement, NS3 helicase counter-screen. inhibition, % at 7.9 µM. 0.17% of 290,000 active. AID 1845. DNA fluorescent intercalator displacement, fluorescence; in the data active = inhibition above about 37%;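 also: 0% = vehicle and 100% = reference compound; higher means more ethidium bromide displaced from hairpin DNA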
GRIN3A LBD mod: modulates the human NR3A ligand-binding domain. Tm shift relative to glycine control, % at 25 µM. NR3A LBD differential scanning fluorimetry, Tm shift; 0% = protein alone, 100% = glycine-bound protein. AID 1259313. 2.5% of 340,000 active;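 active = melting temperature shift of at least 10% of the positive control shift, at one fixed dose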
EBNA-1 inhibitor: blocks EBNA-1 binding to DNA | AID 1950 | 0.34% of 300,000 active | inhibition, % at 14.8 µM | EBNA-1 DNA binding, fluorescence polarization; in the data active = inhibition above about 28%
ZTA counter: blocks Epstein-Barr virus ZTA, an EBNA-1 counter-screen; 0.15% of 320,000 active; P03206; inhibition, % at 11 µM; ZTA-DNA binding, fluorescence polarization; in the data active = inhibition above about 33%
Target sequence (P03206 whole entry, looked up): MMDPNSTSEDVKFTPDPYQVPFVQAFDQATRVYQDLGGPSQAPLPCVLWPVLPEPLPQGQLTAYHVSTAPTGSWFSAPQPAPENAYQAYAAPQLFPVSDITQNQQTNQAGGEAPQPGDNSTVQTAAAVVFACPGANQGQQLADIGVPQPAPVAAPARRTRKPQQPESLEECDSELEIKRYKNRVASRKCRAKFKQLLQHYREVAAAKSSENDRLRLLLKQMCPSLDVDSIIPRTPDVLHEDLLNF
FGF22 binding: FGF22 (human) thermal shift binding | Q9HCT0 | recombinant FGF22 thermal shift, SYPRO orange fluorescence; percent of sucrose octasulfate shift, DMSO zero | activity (Tm shift, normalised), % at 9.99 µM | 1.5% of 340,000 active | AID 651658;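 active = mean Tm shift, scaled 0 neutral to 100 positive control, at about 1.3% or above, every replicate too, limit read from the data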
Target sequence (Q9HCT0 whole entry, looked up): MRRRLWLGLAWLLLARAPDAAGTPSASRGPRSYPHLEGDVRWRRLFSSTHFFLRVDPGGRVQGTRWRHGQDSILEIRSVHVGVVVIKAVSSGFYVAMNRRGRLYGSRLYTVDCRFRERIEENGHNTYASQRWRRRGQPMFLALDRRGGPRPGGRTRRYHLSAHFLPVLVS
NS3 helicase inh: inhibitors of Hepatitis C virus NS3 helicase; NS3 helicase DNA unwinding, Cy5 molecular beacon fluorescence; inhibition, % at 10.9 µM; 0.56% of 290,000 active; AID 1800;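 active = inhibition above the mean of all tested compounds plus 3 SD, set per campaign, cut at about 35% in these data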;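 also: 0% = DMSO wells and 100% = thioflavine S control wells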
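System: Hepatitis C virus NS3 helicase domain fragment enzyme | Reagent: Annealed dual-labelled DNA beacon duplex, ATP-started | Compound dosing: 10.9 µM single point, 0.8% DMSO | Incubation: 1 h reaction at 25 °C, ATP-initiated | Technique: Cy5 fluorescence | Evaluation: Percent inhibition from t60/t0 fluorescence ratio | Benchmarks: Low DMSO, high thioflavine S at 110 µM | Replication: Singlicate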
* = called active by the depositor; nt = no result given; + = active, no number.

SMILES	FID counter	GRIN3A LBD mod	EBNA-1 inhibitor	ZTA counter	FGF22 binding	NS3 helicase inh
CC(=O)N1CCCN(Cc2cn(-c3ccc(C)cc3)nc2-c2ccc(F)cc2)CC1	-2	1	9	-9	43*	-12
CN(CC(=O)N1CCc2ccccc21)S(=O)(=O)c1ccc(Br)s1	-16	15*	-12	8	nt	-10
NC(=O)c1sc2nc(-c3cccs3)ccc2c1N	-4	5	0	-18	0	0
Cc1cccnc1Nc1nc(-c2ccc(O)cc2)cs1	5	30*	-5	-22	nt	-10
COc1ccc2c3c([nH]c2c1)[C@@H](CO)N(S(=O)(=O)c1ccc(C)cc1)CC31CN(Cc2ccccc2)C1	nt	nt	nt	nt	0	nt
O=C(NCC[C@H]1CC[C@H](NS(=O)(=O)c2ccc(F)cc2)[C@@H](CO)O1)Nc1ccc(F)cc1	nt	nt	nt	nt	0	nt
CC(C)CCNC(=S)Nc1ccccn1	-6	-2	-5	-1	nt	2
CCCC(=O)NNC(=O)Nc1ccccc1	1	1	3	-14	0	2
O=C(C[C@H]1CC[C@@H](NC(=O)CN2CCOCC2)[C@@H](CO)O1)NCCc1ccccc1	nt	nt	nt	nt	0	nt
CO[C@H]1CN(C)C(=O)c2cc(NC(=O)CC(F)(F)F)ccc2OC[C@H](C)N(C(C)=O)C[C@H]1C	nt	nt	nt	nt	0	nt
O=C(OCc1ccc(COC(=O)c2ccc(O)cc2)cc1)c1ccc(O)cc1	4	21*	-24	-3	nt	-27
O=C(C[C@@H]1CC[C@H]2NC[C@H](O)COC[C@@H]2O1)Nc1ccc(-c2ccccc2)cc1	nt	nt	nt	nt	0	nt
CN(C(=O)COc1ncnc2sccc12)c1ccccc1	-3	1	-1	-12	43*	5
O=C(Nc1ccc(-c2cn3ccccc3n2)cc1)c1ccc(Cl)cc1	1	14*	9	16	nt	-3
Nc1c(Br)cc(Br)c2c1C(=O)c1c(cccc1S(=O)(=O)O)C2=O	nt	-2	nt	nt	44*	nt
Cc1ccc(-c2c(C(=O)N/N=C/c3ccc(OC(C)C)cc3)nnn2-c2nonc2N)cc1	-12	8	-12	-12	0	-8
COc1ccc(NC(=O)Nc2ccc3c(c2)CC(=O)N([C@H](C)CO)C[C@@H](C)[C@H](CN(C)S(=O)(=O)c2ccc(Cl)cc2)O3)cc1	nt	nt	nt	nt	0	nt
CC(=O)N/C(=C\c1ccc(F)cc1)C(=O)NC(Cc1c[nH]c2ccccc12)C(=O)O (stereo unspecified)	-6	14*	-7	-7	0	-5
CCOC(=O)c1ccc(NC(=S)NCCC2=CCCCC2)cc1	-2	13*	12	6	nt	-10
CN1CCC(=NNC(=O)CN(c2ccccc2)S(=O)(=O)c2ccccc2)CC1	-14	10*	0	5	0	-1
CCOC(=O)c1ccc(NC(=S)N2CCCC(C)C2)cc1 (stereo unspecified)	-14	1	14	13	0	-6
O=C(CCN1CCCCC1)NCC[C@H]1CC[C@H](NC(=O)Nc2ccc(Cl)cc2)[C@@H](CO)O1	nt	nt	nt	nt	0	nt
COc1ccc(CNC(=O)CN2CCN(S(=O)(=O)c3cccs3)CC2)cc1OC	-25	0	5	-14	43*	3
O=C(/C=C/c1ccc2c(c1)OCO2)c1ccc(O)cc1O	nt	32*	nt	nt	1	nt
CCOC(=O)C(=O)Nc1nnc(SCc2ccc(F)cc2)s1	-20	22*	-4	-8	0	11
SMILES	FID counter	GRIN3A LBD mod	EBNA-1 inhibitor	ZTA counter	FGF22 binding	NS3 helicase inh
COc1ccccc1S(=O)(=O)Nc1ccc2c(c1)OC[C@H](C)NC[C@H](C)[C@@H](OC)CN(C)C2=O	nt	nt	nt	nt	0	nt
COc1ccc(-c2ccccc2[C@@H]2[C@@H](CO)N(C(=O)NC(C)C)[C@H]2C#N)cc1	nt	nt	nt	nt	0	nt
CN(Cc1c(C(=O)N/N=C/c2cccc(O)c2)nnn1-c1nonc1N)c1ccccc1	-24	31*	-8	0	nt	5
O=C(NC(=S)Nc1cc(Cl)ccc1O)c1cccc(Br)c1	6	18*	-3	12	0	16
Cc1cc(C)n2nc(SCC(=O)Nc3ccc(O)cc3)nc2n1	-1	2	5	3	0	-8
O=C(Nc1scc(-c2ccccc2)c1C(=O)O)c1ccccc1Cl	-18	1	1	11	37*	26
Cc1nonc1CN(C)C(=O)c1ccc(OC2CCN(C(=O)c3cccnc3)CC2)cc1	-16	-2	3	-8	44*	2
Cc1ccc(C(=O)Nc2ccc(C(=O)N/N=C/c3ccc(C)o3)cc2)cc1	-27	15*	-11	-9	0	6
O=C1Nc2ccc(Br)cc2C1(O)c1ccccc1 (stereo unspecified)	-9	-1	-13	-16	0	0
CCCNC(=O)Nc1ccc2c(c1)OC[C@H](C)N(C(=O)C1CCCCC1)C[C@H](C)[C@@H](OC)CN(C)C2=O	nt	nt	nt	nt	0	nt
Cc1cc(C(=O)Nc2ccc(S(=O)(=O)N3CCOCC3)cc2)c(C)o1	-8	1	0	1	0	-4
COC(=O)c1ccc2nc(NC(=O)CSCC(=O)OCC(=O)c3ccccc3)sc2c1	-4	-1	3	-2	0	2
O=C(C[C@H]1CC[C@H](NC(=O)NC2CCCC2)[C@H](CO)O1)NCc1ccc(F)cc1	nt	nt	nt	nt	0	nt
O=C(Nc1cccc(-c2csc(-c3ccccc3)n2)c1)c1cccs1	-8	24*	3	-3	nt	-16
C=CCSc1nsc(NC(=O)Nc2ccc(F)cc2)n1	2	28*	-6	1	0	3
Nc1ccccc1C(=O)/C=C/c1ccc2c(c1)OCO2	-7	5	-14	8	0	-9
O=C(Cc1ccccc1)NNc1c2ccccc2nc2ccccc12	1	-1	-2	22	0	-15
CCn1c(CSc2nnc(-c3cccnc3)n2-c2ccccc2C)nc2cc(C(=O)O)ccc21	-53	nt	124*	+	nt	-3
CC(=O)c1cn(CC(=O)NCc2ccco2)c2ccccc12	0	-1	7	-8	nt	9
Cc1ccc(NC(=S)NCCc2c[nH]c3ccccc23)cc1	-3	23*	-8	1	nt	-4
Cn1nc(C(=O)NCc2ccccc2Cl)c2c1-c1ccccc1S(=O)(=O)C2	-9	-1	10	-4	0	0
